Laboratory results published in ChEMBL document CHEMBL1129534, “Antitumor agents. 163. Three-dimensional quantitative structure-activity relationship study of 4'-O-demethylepipodophyllotoxin analogs using the modified CoMFA/q2-GRS approach” (J Med Chem, 1996).
Values joined by “and” are separate entries in the source; they are usually repeats but may differ in a detail not shown here. Equal entries are not always repeated.

What follows are molecules tested against DNA topoisomerase II (Homo sapiens) (UniProt P11388+Q02880) (assay: Compound tested for ability to form a cellular covalent topoisomerase II-DNA complex.).
Format: functional
Summary of the method: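 Read-out is intracellular covalent topoisomerase II–DNA complex formation, scored as the percentage of cellular protein–DNA complex formed (PCPDCF). For CoMFA modelling the values were transformed to ln(PCPDCF + 1).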

Which Protein-DNA complex formation does the source give for COc1cc([C@@H]2c3cc4c(cc3[C@@H](Nc3ccc5c(c3)OCCO5)[C@H]3COC(=O)[C@H]23)OCO4)cc(OC)c1O here?
Its Protein-DNA complex formation is 279%.

COc1cc([C@@H]2c3cc4c(cc3[C@@H](Nc3ccc(Oc5ccccc5)cc3)[C@H]3COC(=O)[C@H]23)OCO4)cc(OC)c1O was tested. Which Protein-DNA complex formation did it give?
Its Protein-DNA complex formation is 97%.

Which Protein-DNA complex formation does the source give for COc1cc([C@@H]2c3cc4c(cc3[C@@H](Nc3ccccn3)[C@H]3COC(=O)[C@H]23)OCO4)cc(OC)c1O here?
The Protein-DNA complex formation was 97%.

For COc1cc([C@@H]2c3cc4c(cc3[C@@H](Nc3ccc(I)cc3)[C@H]3COC(=O)[C@H]23)OCO4)cc(OC)c1O, which Protein-DNA complex formation is on record?
The Protein-DNA complex formation was 64%.

How did the Protein-DNA complex formation turn out when COC(=O)c1cccc(N[C@@H]2c3cc4c(cc3[C@@H](c3cc(OC)c(O)c(OC)c3)[C@H]3C(=O)OC[C@@H]32)OCO4)c1 was run?
Its Protein-DNA complex formation is 249%.

COc1cc([C@@H]2c3cc4c(cc3[C@@H](NC(=O)c3cccc(N)c3)[C@H]3COC(=O)[C@H]23)OCO4)cc(OC)c1O was tested. Which Protein-DNA complex formation did it give?
Its Protein-DNA complex formation is 149%.

For COc1cc([C@@H]2c3cc4c(cc3[C@@H](Nc3ccc(Br)cc3)[C@H]3COC(=O)[C@H]23)OCO4)cc(OC)c1O, which Protein-DNA complex formation is on record?
Its Protein-DNA complex formation is 179%.

COc1cc([C@@H]2c3cc4c(cc3[C@@H](Nc3ccccc3O)[C@H]3COC(=O)[C@H]23)OCO4)cc(OC)c1O was tested. Which Protein-DNA complex formation did it give?
The Protein-DNA complex formation was 151%.

Which Protein-DNA complex formation does the source give for COc1cc([C@@H]2c3cc4c(cc3[C@@H](NCCN3CCCCC3)[C@H]3COC(=O)[C@H]23)OCO4)cc(OC)c1O here?
The Protein-DNA complex formation was 183% and 190%.

COc1cc([C@@H]2c3cc4c(cc3[C@@H](NC(=O)c3cccc(F)c3)[C@H]3COC(=O)[C@H]23)OCO4)cc(OC)c1O was tested. Which Protein-DNA complex formation did it give?
Its Protein-DNA complex formation is 116%.

Which Protein-DNA complex formation does the source give for COc1cc([C@@H]2c3cc4c(cc3[C@@H](NCc3ccccc3F)[C@H]3COC(=O)[C@H]23)OCO4)cc(OC)c1O here?
Its Protein-DNA complex formation is 126%.

For COc1cc([C@@H]2c3cc4c(cc3[C@@H](NCCCO)[C@H]3COC(=O)[C@H]23)OCO4)cc(OC)c1O, which Protein-DNA complex formation is on record?
The Protein-DNA complex formation was 89.2%.

For COc1cc([C@@H]2c3cc4c(cc3[C@@H](NC(=O)c3ccc(OC(C)=O)cc3)[C@H]3COC(=O)[C@H]23)OCO4)cc(OC)c1O, which Protein-DNA complex formation is on record?
The Protein-DNA complex formation was 137%.

For COc1cc([C@@H]2c3cc4c(cc3[C@@H](NC(=O)c3cccc(C#N)c3)[C@H]3COC(=O)[C@H]23)OCO4)cc(OC)c1O, which Protein-DNA complex formation is on record?
Its Protein-DNA complex formation is 149%.

How did the Protein-DNA complex formation turn out when COc1cc([C@@H]2c3cc4c(cc3[C@@H](NCc3ccc(F)cc3)[C@H]3COC(=O)[C@H]23)OCO4)cc(OC)c1O was run?
The Protein-DNA complex formation was 169%.

How did the Protein-DNA complex formation turn out when COc1cc([C@@H]2c3cc4c(cc3[C@@H](Nc3cccc(F)c3)[C@H]3COC(=O)[C@H]23)OCO4)cc(OC)c1O was run?
The Protein-DNA complex formation was 158%.

COc1cc([C@@H]2c3cc4c(cc3[C@@H](NCc3ccccc3)[C@H]3COC(=O)[C@H]23)OCO4)cc(OC)c1O was tested. Which Protein-DNA complex formation did it give?
Its Protein-DNA complex formation is 181%.

For COc1cc([C@@H]2c3cc4c(cc3[C@@H](NCc3ccccc3[N+](=O)[O-])[C@H]3COC(=O)[C@H]23)OCO4)cc(OC)c1O, which Protein-DNA complex formation is on record?
Its Protein-DNA complex formation is 144%.

Which Protein-DNA complex formation does the source give for COc1cc([C@@H]2c3cc4c(cc3[C@@H](Nc3cccc(Br)c3)[C@H]3COC(=O)[C@H]23)OCO4)cc(OC)c1O here?
The Protein-DNA complex formation was 62%.

With COc1cc([C@@H]2c3cc4c(cc3[C@@H](Nc3ccccc3Cl)[C@H]3COC(=O)[C@H]23)OCO4)cc(OC)c1O as the molecule, how does the Protein-DNA complex formation read?
Its Protein-DNA complex formation is 32%.

Which Protein-DNA complex formation does the source give for COc1cc([C@@H]2c3cc4c(cc3[C@H](O)[C@H]3COC(=O)[C@H]23)OCO4)cc(OC)c1O here?
The Protein-DNA complex formation was 3.3%.

For COc1cc([C@@H]2c3cc4c(cc3[C@@H](Nc3cccc(C#N)c3)[C@H]3COC(=O)[C@H]23)OCO4)cc(OC)c1O, which Protein-DNA complex formation is on record?
The Protein-DNA complex formation was 137%.

For COc1cc([C@@H]2c3cc4c(cc3[C@@H](Nc3ccc(N5CCOCC5)cc3)[C@H]3COC(=O)[C@H]23)OCO4)cc(OC)c1O, which Protein-DNA complex formation is on record?
Its Protein-DNA complex formation is 140%.

COc1cc([C@@H]2c3cc4c(cc3[C@@H](NCCN(C)C)[C@H]3COC(=O)[C@H]23)OCO4)cc(OC)c1O was tested. Which Protein-DNA complex formation did it give?
The Protein-DNA complex formation was 183% and 203%.

How did the Protein-DNA complex formation turn out when COc1cc([C@@H]2c3cc4c(cc3[C@@H](NCc3ccc(C#N)cc3)[C@H]3COC(=O)[C@H]23)OCO4)cc(OC)c1O was run?
The Protein-DNA complex formation was 284%.

Which Protein-DNA complex formation does the source give for COc1cc([C@@H]2c3cc4c(cc3[C@@H](NCCCN(C)C)[C@H]3COC(=O)[C@H]23)OCO4)cc(OC)c1O here?
The Protein-DNA complex formation was 186% and 179%.

For COc1cc([C@@H]2c3cc4c(cc3[C@@H](Nc3cc(OC)c(OC)c(OC)c3)[C@H]3COC(=O)[C@H]23)OCO4)cc(OC)c1O, which Protein-DNA complex formation is on record?
Its Protein-DNA complex formation is 47%.

Which Protein-DNA complex formation does the source give for COC(=O)c1cc(N[C@@H]2c3cc4c(cc3[C@@H](c3cc(OC)c(O)c(OC)c3)[C@H]3C(=O)OC[C@@H]32)OCO4)cc(C(=O)OC)c1 here?
The Protein-DNA complex formation was 50%.

How did the Protein-DNA complex formation turn out when COc1cc([C@@H]2c3cc4c(cc3[C@@H](Sc3ccc(O)cc3)[C@H]3COC(=O)[C@H]23)OCO4)cc(OC)c1O was run?
The Protein-DNA complex formation was 10%.
